Activity, AUClast and inhibition data for 1 compound are collected here from ChEMBL document CHEMBL2203081 (Bioorg Med Chem Lett, 2012).

Structures are written as SMILES. The source made the active and inactive calls. The calls are words filed in the database; no cut-off is given here.

In series [1] the target is Angiopoietin-1 receptor (Homo sapiens) (UniProt Q02763). The experiment in a line: Inhibition of TIE2 assessed as residual activity at 10 uM.
Series [2] deals with Protein-tyrosine kinase 6 (Homo sapiens) (UniProt Q13882). The experiment in a line: Inhibition of BRK assessed as residual activity at 1 uM. The essentials: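 Radioactivity-based enzymatic assay against a panel of 131 kinases (Dundee profiling). Activity remaining was measured with compound present at the stated concentration.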
Series [3] has as its target Myosin light chain kinase, smooth muscle (Homo sapiens) (UniProt Q15746). Put plainly: Inhibition of SmMLCK assessed as residual activity at 1 uM.
In series [4] the target is Receptor tyrosine-protein kinase erbB-2 (Homo sapiens) (UniProt P04626). The experiment in a line: Inhibition of ERBB2 assessed as residual activity at 10 uM relative to control. The method in brief:
(§1)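 Competition kinase-binding assay (KINOMEscan) across a non-redundant panel of 329 kinases beyond the radiometric panel; residual binding expressed relative to control.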

Series [5] concerns the target T1, NUAK family SNF1-like kinase 1 (Homo sapiens) (UniProt O60285).
T1 sequence (whole entry): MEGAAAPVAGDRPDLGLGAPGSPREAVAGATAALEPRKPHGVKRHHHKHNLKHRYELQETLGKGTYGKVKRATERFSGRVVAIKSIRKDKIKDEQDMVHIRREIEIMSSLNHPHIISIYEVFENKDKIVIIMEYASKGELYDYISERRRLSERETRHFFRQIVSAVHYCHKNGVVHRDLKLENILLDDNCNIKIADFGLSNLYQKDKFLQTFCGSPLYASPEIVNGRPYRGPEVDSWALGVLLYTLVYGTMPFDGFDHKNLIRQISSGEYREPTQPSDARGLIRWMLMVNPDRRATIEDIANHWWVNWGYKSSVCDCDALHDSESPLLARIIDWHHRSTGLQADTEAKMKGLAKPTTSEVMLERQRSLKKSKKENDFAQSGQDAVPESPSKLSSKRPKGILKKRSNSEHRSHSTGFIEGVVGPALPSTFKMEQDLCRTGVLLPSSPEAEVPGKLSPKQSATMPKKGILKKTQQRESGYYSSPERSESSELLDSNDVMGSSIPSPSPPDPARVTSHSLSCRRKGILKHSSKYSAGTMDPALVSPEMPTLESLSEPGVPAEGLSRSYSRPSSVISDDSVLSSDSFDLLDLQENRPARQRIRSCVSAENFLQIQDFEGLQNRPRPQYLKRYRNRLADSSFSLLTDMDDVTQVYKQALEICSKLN
Put plainly: Inhibition of NUAK1 assessed as residual activity at 1 uM.

The target of series [6] is Serine/threonine-protein kinase 3 (Homo sapiens) (UniProt Q13188). The experiment in a line: Inhibition of MST2 assessed as residual activity at 1 uM.
Series [7] has as its target STE20/SPS1-related proline-alanine-rich protein kinase (Homo sapiens) (UniProt Q9UEW8). The experiment in a line: Inhibition of STK39 assessed as residual activity at 10 uM relative to control.
Series [8] addresses Serine/threonine-protein kinase PAK 5 (Homo sapiens) (UniProt Q9P286). Put plainly: Inhibition of PAK7 assessed as residual activity at 10 uM relative to control.
Series [9] deals with Insulin-like growth factor 1 receptor (Homo sapiens) (UniProt P08069). Put plainly: Inhibition of IGF-1R assessed as residual activity at 1 uM. The essentials: (§2)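 Radioactivity-based enzymatic activity assay of the named kinase, run as part of a 131-kinase specificity panel at the National Centre for Protein Kinase Profiling (Dundee). Residual activity was read at the stated single inhibitor concentration.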

Series [10] has as its target Casein kinase I isoform gamma-2 (Homo sapiens) (UniProt P78368). The experiment in a line: Inhibition of CSNK1G2 assessed as residual activity at 10 uM relative to control. The method in brief:
as §1

The target of series [11] is Protein kinase C eta type (Homo sapiens) (UniProt P24723). Put plainly: Inhibition of PRKCH assessed as residual activity at 10 uM relative to control.
The target in series [12] is Dual specificity tyrosine-phosphorylation-regulated kinase 1A (Homo sapiens) (UniProt Q13627). Put plainly: Inhibition of DYRK1A assessed as residual activity at 10 uM. The method in brief: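 Standard radioactivity-based enzymatic kinase assays on a 131-kinase panel run by the Dundee profiling service; residual kinase activity recorded.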
The target of series [13] is Mitogen-activated protein kinase 9 (Homo sapiens) (UniProt P45984). Put plainly: Inhibition of JNK2 assessed as residual activity at 1 uM. The essentials:
as §2

Series [14] has as its target Myosin light chain kinase, smooth muscle (Homo sapiens) (UniProt Q15746). The experiment in a line: Inhibition of SmMLCK assessed as residual activity at 10 uM.
Series [15] has as its system Tyrosine-protein kinase ABL1 (Homo sapiens), P00519 [F317I]. The experiment in a line: Inhibition of phosphorylated ABL1 F317I mutant assessed as residual activity at 10 uM relative to control.
A further series relates to Brain. Put plainly: AUClast in Swiss albino mouse brain at 10 mg/kg, po. On the set-up: time 0 - last, dose 10 mg/kg, route oral. Type of series: ADME, organism-based. The following applies: in vivo. The method in brief:
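Male Swiss Albino mice, single dose given intravenously (1 mg/kg) or orally (10 mg/kg). Drug measured in plasma and brain, with AUClast taken for each. The brain/plasma ratio is based on AUClast, and oral bioavailability is derived from the IV and PO plasma data.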

For series [16], the target named is Insulin receptor-related protein (Homo sapiens) (UniProt P14616). The experiment in a line: Inhibition of IRR assessed as residual activity at 1 uM. The essentials:
as §2

For series [17], the target named is Mitogen-activated protein kinase kinase kinase 10 (Homo sapiens) (UniProt Q02779). The experiment in a line: Inhibition of MLK2 assessed as residual activity at 10 uM relative to control.
Series [18] concerns the target Leucine-rich repeat serine/threonine-protein kinase 2 (Homo sapiens) (UniProt Q5S007). The following applies: HEK293, 0.3 to 1 uM.
The test system of series [19] is Leucine-rich repeat serine/threonine-protein kinase 2 (Homo sapiens), Q5S007 [A2016T]. The following applies: HEK293, 1 to 3 uM.
In series [20] the target is Mitogen-activated protein kinase 10 (Homo sapiens) (UniProt P53779). Put plainly: Inhibition of JNK3 assessed as residual activity at 10 uM relative to control.
Series [21] addresses Serine/threonine-protein kinase pim-1 (Homo sapiens) (UniProt P11309). Put plainly: Inhibition of PIM1 assessed as residual activity at 1 uM.
The target in series [22] is Cyclin-dependent kinase 2/cyclin A (Homo sapiens) (UniProt P24941+P20248+P78396). The experiment in a line: Inhibition of CDK2-Cyclin A assessed as residual activity at 10 uM. Type of series: protein-complex assay.

Sequence of Myosin light chain kinase, smooth muscle (Homo sapiens) (Q15746 whole entry): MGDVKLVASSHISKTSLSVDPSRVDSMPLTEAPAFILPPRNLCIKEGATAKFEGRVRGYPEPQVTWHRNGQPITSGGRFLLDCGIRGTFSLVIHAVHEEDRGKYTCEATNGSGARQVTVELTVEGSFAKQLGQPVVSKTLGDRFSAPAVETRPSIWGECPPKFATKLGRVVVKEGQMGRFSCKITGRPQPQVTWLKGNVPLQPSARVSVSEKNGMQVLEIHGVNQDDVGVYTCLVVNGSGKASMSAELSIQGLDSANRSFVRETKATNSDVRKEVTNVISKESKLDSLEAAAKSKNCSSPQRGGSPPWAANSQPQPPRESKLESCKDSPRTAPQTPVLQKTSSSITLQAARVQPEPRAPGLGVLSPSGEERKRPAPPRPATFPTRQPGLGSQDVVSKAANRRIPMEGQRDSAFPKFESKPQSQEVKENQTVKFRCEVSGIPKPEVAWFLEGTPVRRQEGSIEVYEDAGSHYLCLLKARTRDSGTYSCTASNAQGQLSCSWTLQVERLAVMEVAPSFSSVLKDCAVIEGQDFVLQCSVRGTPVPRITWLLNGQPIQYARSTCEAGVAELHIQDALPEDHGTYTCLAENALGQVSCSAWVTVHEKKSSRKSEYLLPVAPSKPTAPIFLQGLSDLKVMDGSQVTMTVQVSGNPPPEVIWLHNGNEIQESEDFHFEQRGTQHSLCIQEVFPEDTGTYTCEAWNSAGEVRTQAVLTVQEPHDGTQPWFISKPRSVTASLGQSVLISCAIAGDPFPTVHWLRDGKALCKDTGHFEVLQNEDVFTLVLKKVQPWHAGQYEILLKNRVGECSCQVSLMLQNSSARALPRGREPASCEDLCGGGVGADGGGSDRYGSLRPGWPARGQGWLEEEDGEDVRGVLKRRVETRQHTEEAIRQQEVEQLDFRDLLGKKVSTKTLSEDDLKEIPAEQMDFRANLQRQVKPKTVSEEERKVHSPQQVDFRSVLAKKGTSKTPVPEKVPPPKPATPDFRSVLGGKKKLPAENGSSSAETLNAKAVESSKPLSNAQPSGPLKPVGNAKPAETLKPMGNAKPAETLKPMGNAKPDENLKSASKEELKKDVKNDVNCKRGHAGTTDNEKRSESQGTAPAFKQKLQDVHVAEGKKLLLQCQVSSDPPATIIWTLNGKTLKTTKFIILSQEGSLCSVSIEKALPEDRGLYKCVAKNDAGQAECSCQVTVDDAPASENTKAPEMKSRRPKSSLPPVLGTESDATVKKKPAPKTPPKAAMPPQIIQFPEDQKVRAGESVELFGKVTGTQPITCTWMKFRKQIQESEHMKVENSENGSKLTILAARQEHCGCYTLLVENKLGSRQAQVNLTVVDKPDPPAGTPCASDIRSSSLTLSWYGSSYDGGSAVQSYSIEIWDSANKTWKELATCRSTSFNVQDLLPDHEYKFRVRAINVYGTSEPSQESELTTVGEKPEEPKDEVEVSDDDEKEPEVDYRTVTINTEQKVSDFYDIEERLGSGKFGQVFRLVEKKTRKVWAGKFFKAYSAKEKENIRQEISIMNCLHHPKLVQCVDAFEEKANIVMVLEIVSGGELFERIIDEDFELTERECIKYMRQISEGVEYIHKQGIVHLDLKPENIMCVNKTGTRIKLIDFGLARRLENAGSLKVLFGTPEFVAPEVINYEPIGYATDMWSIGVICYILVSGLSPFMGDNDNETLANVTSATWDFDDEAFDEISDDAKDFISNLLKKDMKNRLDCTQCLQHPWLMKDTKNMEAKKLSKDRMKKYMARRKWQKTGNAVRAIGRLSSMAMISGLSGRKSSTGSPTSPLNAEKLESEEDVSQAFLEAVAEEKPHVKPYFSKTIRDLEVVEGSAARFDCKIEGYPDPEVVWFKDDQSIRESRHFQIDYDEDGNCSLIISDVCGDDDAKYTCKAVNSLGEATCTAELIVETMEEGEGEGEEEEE
Sequence of Mitogen-activated protein kinase 9 (Homo sapiens) (P45984 whole entry, looked up): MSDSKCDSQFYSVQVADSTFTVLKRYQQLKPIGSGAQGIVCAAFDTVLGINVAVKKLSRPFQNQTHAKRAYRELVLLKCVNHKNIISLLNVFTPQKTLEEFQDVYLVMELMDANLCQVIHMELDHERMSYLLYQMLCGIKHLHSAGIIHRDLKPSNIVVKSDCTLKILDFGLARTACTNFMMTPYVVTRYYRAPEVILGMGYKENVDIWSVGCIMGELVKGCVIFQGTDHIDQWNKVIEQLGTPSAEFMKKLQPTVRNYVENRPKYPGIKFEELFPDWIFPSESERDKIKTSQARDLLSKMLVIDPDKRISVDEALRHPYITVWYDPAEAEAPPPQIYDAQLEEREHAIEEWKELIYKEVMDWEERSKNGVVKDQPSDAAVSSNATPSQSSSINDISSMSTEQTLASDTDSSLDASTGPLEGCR
Sequence of Insulin-like growth factor 1 receptor (Homo sapiens) (P08069 31-736 limits assumed): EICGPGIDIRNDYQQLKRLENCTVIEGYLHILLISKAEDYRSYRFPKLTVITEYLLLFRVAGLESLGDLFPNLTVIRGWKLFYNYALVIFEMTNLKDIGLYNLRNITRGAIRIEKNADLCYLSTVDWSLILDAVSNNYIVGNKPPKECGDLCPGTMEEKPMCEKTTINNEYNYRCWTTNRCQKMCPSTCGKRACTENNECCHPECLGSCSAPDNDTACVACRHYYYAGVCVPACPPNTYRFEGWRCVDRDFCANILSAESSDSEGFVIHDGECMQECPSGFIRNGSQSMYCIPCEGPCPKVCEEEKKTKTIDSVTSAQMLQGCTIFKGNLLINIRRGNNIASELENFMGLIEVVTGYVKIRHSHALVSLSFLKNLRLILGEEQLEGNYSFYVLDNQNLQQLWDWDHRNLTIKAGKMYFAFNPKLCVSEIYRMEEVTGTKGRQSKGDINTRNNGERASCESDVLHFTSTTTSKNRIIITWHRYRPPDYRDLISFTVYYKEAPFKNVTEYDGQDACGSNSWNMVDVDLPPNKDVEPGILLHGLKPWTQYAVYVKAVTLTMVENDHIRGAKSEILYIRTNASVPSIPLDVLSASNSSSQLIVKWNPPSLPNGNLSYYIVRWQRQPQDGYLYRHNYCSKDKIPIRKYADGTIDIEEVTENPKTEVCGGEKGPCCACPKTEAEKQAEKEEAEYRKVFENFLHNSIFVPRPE
Sequence of Insulin-like growth factor 1 receptor (Homo sapiens) (P08069 741-1367 limits assumed): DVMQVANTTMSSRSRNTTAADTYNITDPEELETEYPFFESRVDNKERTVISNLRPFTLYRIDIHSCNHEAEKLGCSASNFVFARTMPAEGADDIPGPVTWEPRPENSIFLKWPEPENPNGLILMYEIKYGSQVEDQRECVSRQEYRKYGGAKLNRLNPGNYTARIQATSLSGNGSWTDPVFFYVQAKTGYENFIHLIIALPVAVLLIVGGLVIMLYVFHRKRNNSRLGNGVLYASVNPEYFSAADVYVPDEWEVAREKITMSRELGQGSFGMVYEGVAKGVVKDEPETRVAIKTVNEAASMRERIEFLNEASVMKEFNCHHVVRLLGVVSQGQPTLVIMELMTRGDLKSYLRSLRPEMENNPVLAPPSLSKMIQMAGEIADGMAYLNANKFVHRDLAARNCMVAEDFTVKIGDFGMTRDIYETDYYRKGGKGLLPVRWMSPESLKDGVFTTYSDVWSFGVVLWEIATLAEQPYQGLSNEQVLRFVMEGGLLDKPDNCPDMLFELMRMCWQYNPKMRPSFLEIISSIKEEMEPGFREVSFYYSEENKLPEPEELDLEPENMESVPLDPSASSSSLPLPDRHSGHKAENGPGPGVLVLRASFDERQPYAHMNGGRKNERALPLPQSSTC
Sequence of Serine/threonine-protein kinase PAK 5 (Homo sapiens) (Q9P286 whole entry, looked up): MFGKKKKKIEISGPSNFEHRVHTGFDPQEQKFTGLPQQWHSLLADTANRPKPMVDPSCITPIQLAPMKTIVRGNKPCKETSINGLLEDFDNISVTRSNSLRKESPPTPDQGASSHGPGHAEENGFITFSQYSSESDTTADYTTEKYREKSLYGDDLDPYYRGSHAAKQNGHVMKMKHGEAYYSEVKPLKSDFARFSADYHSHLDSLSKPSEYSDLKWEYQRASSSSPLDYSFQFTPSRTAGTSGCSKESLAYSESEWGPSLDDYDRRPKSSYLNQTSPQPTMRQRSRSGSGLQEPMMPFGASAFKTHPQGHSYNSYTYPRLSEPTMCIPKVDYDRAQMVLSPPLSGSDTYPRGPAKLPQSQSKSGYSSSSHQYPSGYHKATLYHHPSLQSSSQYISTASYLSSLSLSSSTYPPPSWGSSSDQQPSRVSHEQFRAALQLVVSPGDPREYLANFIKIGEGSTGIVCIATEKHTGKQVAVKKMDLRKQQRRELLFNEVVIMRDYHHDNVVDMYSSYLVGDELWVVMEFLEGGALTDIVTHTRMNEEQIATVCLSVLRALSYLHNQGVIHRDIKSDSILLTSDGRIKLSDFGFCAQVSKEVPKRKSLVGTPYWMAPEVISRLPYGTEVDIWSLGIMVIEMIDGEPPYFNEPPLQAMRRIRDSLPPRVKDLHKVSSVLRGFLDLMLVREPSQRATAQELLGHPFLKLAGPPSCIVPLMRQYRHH
Sequence of Casein kinase I isoform gamma-2 (Homo sapiens) (P78368 whole entry, looked up, canonical isoform): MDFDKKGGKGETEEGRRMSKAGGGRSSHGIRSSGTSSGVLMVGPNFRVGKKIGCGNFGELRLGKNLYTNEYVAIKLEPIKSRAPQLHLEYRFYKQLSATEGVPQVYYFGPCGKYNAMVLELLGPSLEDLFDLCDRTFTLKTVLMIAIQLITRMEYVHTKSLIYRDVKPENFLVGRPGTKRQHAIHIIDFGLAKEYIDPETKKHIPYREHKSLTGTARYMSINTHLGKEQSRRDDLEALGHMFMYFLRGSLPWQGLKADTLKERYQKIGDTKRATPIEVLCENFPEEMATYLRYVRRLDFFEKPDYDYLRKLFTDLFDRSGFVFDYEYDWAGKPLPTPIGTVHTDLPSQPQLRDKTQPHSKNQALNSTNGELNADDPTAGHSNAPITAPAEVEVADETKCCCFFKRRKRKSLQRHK

As to `O=C(Nc1cccnc1)c1cc(-c2ccnc(F)c2)ccc1OCc1ccccc1`, the Activity in [1] stood at 133%; in [2], 103%; in [3] it was 32%; in [4] it was 57%; in series [5], 71%; in series [6] it was 103%. Moreover, the Activity in series [7] is 63%; in series [8] it was 69%; in [9] it was 123%; in [10] it was 27%; in series [11] it was 59%; in series [12], 104%. The Activity in [13] came to 107%; in series [14], 23%; in series [15], 38%; in series [16], 76%; in series [17], 77%; in series [20], 52%. In addition, the Activity in [21] is 102%; in series [22], 117%. Besides, the AUClast in the series on Brain stood at 1539.4 ng·h/mL. Besides, the inhibition result in [18] and in series [19] was “Active” each time.
